Experimental data published in ChEMBL document CHEMBL1134605, “Cytotoxic responses to aromatic ring and configurational variations in alpha-conidendrin, podophyllotoxin, and sikkimotoxin derivatives” (J Med Chem, 2001).
Converted amounts (≈) assume the structure as drawn.

What was measured:
[1] = tested on: CCRF-CEM; test: Relative potency in comparison to etoposide; format: functional, Homo sapiens
Summary of the method: (§1)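 Relative potency compares each compound with etoposide, the reference, using IC50s from the same modified tetrazolium dye reduction viability assay. Cells were seeded at 6.7 × 10^4 cells/well in RPMI 1640 with L-glutamine and 10% FBS.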

[2] = tested on: HL-60; test: Cytotoxicity was assessed using vincristine-resistant human leukemic cell line HL60/Vinc; format: functional, cell-based
Summary of the method: (§2)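 Modified tetrazolium dye reduction viability assay on log-phase cells seeded at 6.7 × 10^4 cells/well in RPMI 1640 with L-glutamine and 10% FBS, cultured with compounds. HL60/ADR overexpresses MRP but not Pgp; HL60/Vinc overexpresses Pgp but not MRP. IC50 values are averages of 2 determinations from a single experiment.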

[3] = tested on: CCRF-CEM; test: Cytotoxicity was assessed using human leukemic cell line CCRF-CEM; format: functional, cell-based
Summary of the method: (§3)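 Viability was read by a modified tetrazolium dye reduction method. Cells were harvested in logarithmic growth and seeded at 6.7 × 10^4 cells/well. They were grown in RPMI 1640 with L-glutamine and 10% FBS and cultured with the compounds. The IC50 was taken as the read-out.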

[4] = tested on: HL-60; test: Resistance factor was determined using the ratio of (IC50) of drug resistance cells/drug sensitive cells in HL60/Vinc cell line; format: functional, Homo sapiens
Summary of the method: (§4)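 Resistance factor = IC50 in the drug-resistant line (HL60/ADR, which overexpresses MRP, or HL60/Vinc, which overexpresses Pgp) divided by IC50 in the drug-sensitive cells. IC50s came from the tetrazolium dye reduction viability assay, as averages of 2 determinations in a single experiment.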

[5] = tested on: HL-60; test: Resistance factor was determined using the ratio of (IC50) of drug resistance cells/drug sensitive cells in HL60/ADR cell line; format: functional, Homo sapiens; summary of the method: as §4
[6] = tested on: HL-60; test: Cytotoxicity was assessed using adriamycin-resistant human leukemic cell line HL60/ADR; format: functional, cell-based; summary of the method: as §2
[7] = tested on: HL-60; test: Cytotoxicity was assessed using drug-sensitive human leukemic cell line HL60/S; format: functional, cell-based; summary of the method: as §3
[8] = tested on: HL-60; test: Relative potency compared to cytotoxicity against HL60/S cell line of etoposide; format: functional, Homo sapiens; summary of the method: as §1
[9] = tested on: CCRF-CEM; test: Relative potency compared to cytotoxicity against CCRF-CEM cell line of etoposide; format: functional, Homo sapiens; summary of the method: as §1
[10] = Homo sapiens, HL-60, read-out: IC50

SMILES | Relative potency [1] | IC50 [2] [µg/mL] | IC50 [3] [µg/mL] | RF [4] | RF [5] | IC50 ([6]; hl-60) [µg/mL] | IC50 [7, 10] [µg/mL] | Relative potency [8] | Relative potency [9] | IC50 [6, 10] [µg/mL] | IC50 ([7]; hl-60) [µg/mL]
COc1cc([C@@H]2c3cc4c(cc3[C@@H](O[C@@H]3O[C@@H]5CO[C@@H](C)O[C@H]5[C@H](O)[C@H]3O)[C@H]3COC(=O)[C@H]23)OCO4)cc(OC)c1O [ETOPOSIDE] | 1 | 18.1 (≈ 30.7 µM) | 1.15 (≈ 1.95 µM) | 11 | 33 | 54.94 (≈ 93.3 µM) | 1.64 (≈ 2.79 µM) | – | – | – | –
COc1cc([C@H]2c3cc4c(cc3C[C@H]3COC[C@@H]32)OCO4)cc(OC)c1OC | – | 3.06 (≈ 7.96 µM) | 8.15 (≈ 21.2 µM) | 0.4 | 0.7 | – | 7.09 (≈ 18.5 µM) | 0.23 | 0.14 | 4.86 (≈ 12.6 µM) | –
COc1cc2c(cc1OC)C(c1cc(OC)c(OC)c(OC)c1)[C@H]1COC[C@@H]1C2 (some centres not stated) | – | 0.314 (≈ 0.784 µM) | 0.47 (≈ 1.17 µM) | 0.6 | 0.7 | – | 0.533 (≈ 1.33 µM) | 3.08 | 2.4 | 0.362 (≈ 0.904 µM) | –
COc1ccc([C@@H]2c3cc(OC)c(OC)cc3C[C@H]3COC[C@@H]32)cc1OC | – | 36.1 (≈ 97.4 µM) | 38.5 (≈ 104 µM) | 0.3 | 0.2 | – | – | 0.01 | 0.03 | 23.3 (≈ 63 µM) | 117.178 (≈ 316 µM)
COc1cc([C@@H]2c3cc4c(cc3C[C@H]3COC[C@@H]32)OCO4)cc(OC)c1OC | – | 0.015 (≈ 0.039 µM) | 0.043 (≈ 0.112 µM) | 0.5 | 0.6 | – | 0.03 (≈ 0.078 µM) | 54.8 | 27 | 0.019 (≈ 0.0494 µM) | –
COc1ccc([C@H]2c3cc(OC)c(OC)cc3C[C@H]3COC[C@@H]32)cc1OC | – | 14.7 (≈ 39.8 µM) | 21.9 (≈ 59 µM) | 0.4 | 0.7 | – | 36.3 (≈ 97.9 µM) | 0.05 | 0.05 | 26.1 (≈ 70.3 µM) | –
